Assay results published in publication PMC7368294 (Proceedings of the National Academy of Sciences of the …, 2020).
Read-outs that look alike come from different tables or passages of the source.

Assays:
Dα1/Dβ1 nAChR [1] = biological target: T1, Dα1/Dβ1 nAChR (Drosophila melanogaster, UniProt P04755+P09478); assay: two-electrode voltage clamp of Xenopus oocytes, agonist concentration-response; type: cell-based
T1 sequence (P09478 22-567): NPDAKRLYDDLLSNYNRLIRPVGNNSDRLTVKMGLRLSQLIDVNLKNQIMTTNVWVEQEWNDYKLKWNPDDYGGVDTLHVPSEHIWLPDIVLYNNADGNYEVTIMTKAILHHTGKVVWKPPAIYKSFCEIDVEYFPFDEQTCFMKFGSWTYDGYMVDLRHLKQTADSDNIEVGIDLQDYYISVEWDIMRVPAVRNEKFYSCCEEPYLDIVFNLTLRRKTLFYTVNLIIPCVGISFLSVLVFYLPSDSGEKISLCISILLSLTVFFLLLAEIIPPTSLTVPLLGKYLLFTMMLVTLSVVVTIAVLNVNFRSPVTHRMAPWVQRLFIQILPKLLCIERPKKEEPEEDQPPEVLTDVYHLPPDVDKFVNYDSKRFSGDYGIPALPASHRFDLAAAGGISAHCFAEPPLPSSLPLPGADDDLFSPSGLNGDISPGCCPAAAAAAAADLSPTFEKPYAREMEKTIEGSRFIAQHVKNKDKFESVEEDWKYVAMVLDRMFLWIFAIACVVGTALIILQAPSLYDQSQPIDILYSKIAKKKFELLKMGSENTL
T1 sequence (P04755 25-521): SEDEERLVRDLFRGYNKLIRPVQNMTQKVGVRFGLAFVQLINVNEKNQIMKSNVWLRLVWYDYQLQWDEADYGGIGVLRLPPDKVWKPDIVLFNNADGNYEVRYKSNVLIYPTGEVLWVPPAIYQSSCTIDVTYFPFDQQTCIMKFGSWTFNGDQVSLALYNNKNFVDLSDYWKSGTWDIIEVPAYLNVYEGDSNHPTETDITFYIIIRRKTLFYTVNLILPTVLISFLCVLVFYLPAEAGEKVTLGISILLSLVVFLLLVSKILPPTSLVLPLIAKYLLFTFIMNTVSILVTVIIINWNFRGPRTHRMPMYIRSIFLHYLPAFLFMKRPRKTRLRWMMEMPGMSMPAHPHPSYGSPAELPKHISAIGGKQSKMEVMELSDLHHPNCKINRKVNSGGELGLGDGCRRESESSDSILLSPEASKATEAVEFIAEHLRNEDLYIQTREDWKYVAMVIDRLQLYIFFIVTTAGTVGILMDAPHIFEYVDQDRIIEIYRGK
In short: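 Oocytes were collagenase-defolliculated, injected with subunit and cofactor cRNAs (100 ng⋅μL−1 each) and kept 3–7 d at 16 °C. Cells were clamped at −100 mV and perfused with saline containing 0.5 μM atropine. Agonists were applied 5 s at 3-min intervals after stable 100 μM ACh responses. Peak currents were normalized to 100 μM ACh and Hill-fitted. n = 5, ≥2 frogs; DMSO <0.1%.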

Dα1/Dα2/Dβ1 nAChR [2] = biological target: T2, Dα1/Dα2/Dβ1 nAChR (Drosophila melanogaster, UniProt P04755+P09478+P17644); assay: cell-based; set-up: species or system Xenopus laevis oocytes; conditions: Oocyte
T2 sequence (P09478 22-567): T1 sequence (P09478 22-567)
T2 sequence (P17644 22-576): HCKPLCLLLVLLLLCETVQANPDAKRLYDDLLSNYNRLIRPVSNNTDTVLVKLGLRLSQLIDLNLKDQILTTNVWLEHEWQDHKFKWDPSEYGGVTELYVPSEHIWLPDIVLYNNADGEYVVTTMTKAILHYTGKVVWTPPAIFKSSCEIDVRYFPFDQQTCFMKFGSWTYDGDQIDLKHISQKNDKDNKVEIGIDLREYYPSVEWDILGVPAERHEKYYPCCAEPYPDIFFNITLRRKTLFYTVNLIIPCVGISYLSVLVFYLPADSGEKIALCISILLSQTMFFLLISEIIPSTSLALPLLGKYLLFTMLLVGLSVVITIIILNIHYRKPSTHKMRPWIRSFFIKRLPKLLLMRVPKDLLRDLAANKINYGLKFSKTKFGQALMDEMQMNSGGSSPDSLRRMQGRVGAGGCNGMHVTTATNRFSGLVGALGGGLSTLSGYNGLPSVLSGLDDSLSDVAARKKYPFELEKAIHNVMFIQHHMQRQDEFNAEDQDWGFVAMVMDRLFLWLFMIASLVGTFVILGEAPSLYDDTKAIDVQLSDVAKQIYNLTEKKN
T2 sequence (P04755 25-521): T1 sequence (P04755 25-521)

Dα1/Dα2/Dβ1 nAChR [3] = biological target: T2, Dα1/Dα2/Dβ1 nAChR; assay: cell-based; set-up: species or system Xenopus laevis oocytes
Dα1/Dβ1/Dβ2 nAChR [4] = biological target: T3, Dα1/Dβ1/Dβ2 nAChR (Drosophila melanogaster, UniProt P04755+P09478+P25162); assay: cell-based; set-up: species or system Xenopus laevis oocytes
T3 sequence (P09478 22-567): T1 sequence (P09478 22-567)
T3 sequence (P04755 25-521): T1 sequence (P04755 25-521)
T3 sequence (P25162 19-519): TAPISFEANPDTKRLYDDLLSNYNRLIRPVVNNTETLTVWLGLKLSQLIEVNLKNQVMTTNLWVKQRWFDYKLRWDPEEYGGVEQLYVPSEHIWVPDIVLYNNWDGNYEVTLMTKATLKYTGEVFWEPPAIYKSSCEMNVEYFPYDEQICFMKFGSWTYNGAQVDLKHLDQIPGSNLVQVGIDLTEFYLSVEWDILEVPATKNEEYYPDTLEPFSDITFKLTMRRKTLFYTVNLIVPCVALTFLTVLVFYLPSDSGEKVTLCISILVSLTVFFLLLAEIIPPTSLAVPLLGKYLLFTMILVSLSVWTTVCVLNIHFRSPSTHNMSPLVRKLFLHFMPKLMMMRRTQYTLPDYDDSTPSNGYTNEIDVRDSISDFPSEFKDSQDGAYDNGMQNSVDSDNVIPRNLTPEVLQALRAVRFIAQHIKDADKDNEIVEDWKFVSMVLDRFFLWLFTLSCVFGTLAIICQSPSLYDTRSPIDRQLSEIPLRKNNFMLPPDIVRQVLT

Dα1/Dα2/Dβ1/Dβ2 nAChR [5] = biological target: T4, Dα1/Dα2/Dβ1/Dβ2 nAChR (Drosophila melanogaster, UniProt P04755+P09478+P17644+P25162); assay: cell-based; set-up: species or system Xenopus laevis oocytes
Dα1/Dα2/Dβ1/Dβ2 nAChR [6] = biological target: T4, Dα1/Dα2/Dβ1/Dβ2 nAChR; assay: two-electrode voltage clamp of Xenopus oocytes, agonist concentration-response; type: cell-based
Dα1/Dβ1/Dβ2 nAChR [7] = biological target: T3, Dα1/Dβ1/Dβ2 nAChR; assay: as above; type: cell-based
Dα1/Dα2/Dβ1 nAChR [8] = biological target: T2, Dα1/Dα2/Dβ1 nAChR; assay: as above; type: cell-based
Dα1/Dβ1 nAChR [9] = biological target: T1, Dα1/Dβ1 nAChR; assay: cell-based; set-up: species or system Xenopus laevis oocytes

SMILES | EC50 (Dα1/Dβ1 nAChR [1]) [µM] | Emax (Dα1/Dα2/Dβ1 nAChR [2]; read-out: Clothianidin / Imax) [%] | EC50 (Dα1/Dα2/Dβ1 nAChR [3]) [µM] | EC50 (Dα1/Dβ1/Dβ2 nAChR [4]) [µM] | EC50 (Dα1/Dα2/Dβ1/Dβ2 nAChR [5]) [µM] | EC50 (Dα1/Dα2/Dβ1/Dβ2 nAChR [6]) [µM] | Emax (Dα1/Dα2/Dβ1 nAChR [2]; read-out: Thiacloprid / Imax) [%] | EC50 (Dα1/Dβ1/Dβ2 nAChR [7]) [µM] | EC50 (Dα1/Dα2/Dβ1 nAChR [8]) [µM] | EC50 (Dα1/Dβ1 nAChR [9]) [µM] | Emax (Dα1/Dα2/Dβ1 nAChR [2]; read-out: Imidacloprid / Imax) [%]
CN/C(=N\[N+](=O)[O-])NCc1cnc(Cl)s1 [clothianidin] | 0.0617 | 46.7 ± 2.1 | 2.95 | 0.219 | 0.309 |  |  |  |  |  | 
N#C/N=C1\SCCN1Cc1ccc(Cl)nc1 [thiacloprid] | 0.0229 |  |  |  |  | 0.0708 | 2 ± 0.2 | 0.0186 | 0.234 |  | 
O=[N+]([O-])NC1=NCCN1Cc1ccc(Cl)nc1 [imidacloprid] |  |  |  |  |  | 0.12 |  | 0.107 | 0.407 | 0.174 | 4.6 ± 0.4
